MC4R ag barr: MC4R agonists recruiting beta-arrestin, primary screen, cell-based, luminescence, agonist arm of biased-ligand search; Melanocortin receptor 4 (Homo sapiens), P32245; U2OS MC4R beta-arrestin complementation; percent of melanotan II response, DMSO zero; activation, % at 8.9 µM; hit rate 0.98% among 360,000; AID 540308, 2011;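 active means activation above a per-plate cutoff, the mean activation of sample wells on that plate plus 3 SD, cut at about 8% in these data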
MC4R antagonist: MC4R antagonists of cAMP signaling, primary screen, cell-based, TR-FRET, antagonist arm of biased-ligand search | Melanocortin receptor 4 (Homo sapiens), P32245 | MC4R-expressing cells, MTII-stimulated cAMP, LANCE TR-FRET | inhibition, % at 6.5 µM | hit rate 0.48% among 360,000 | AID 540295, 2011;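 active means inhibition above its plate's cutoff, the mean of tested wells on that plate plus 3 SD, cut at about 29% in these data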
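System: U2OS cells stably expressing human melanocortin 4 receptor (MC4R). Reagent: Melanotan II challenge after compound preincubation. Doses: 6.5 µM. Times: 30-min compound, 1-h challenge, 1-h detection, room temperature. Measured by: TR-FRET with Eu-cAMP and labeled anti-cAMP, 671 nm. Replicates: singlicate.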
TLR4 MyD88 comp: inhibitors of TLR4-MyD88 association in cells, primary screen, cell-based, HeLa CL3-4, BLA complementation, FRET ratio; hit rate 0.18% among 200,000; HeLa CL3-4 TLR4/MyD88 BLA complementation; inhibition, % at 8.4 µM; Toll-like receptor 4 (Homo sapiens) + Myeloid differentiation primary response protein …; in the data active means inhibition above about 25%
TLR9-MyD88 inh: inhibitors of TLR9-MyD88 association in cells, primary screen, cell-based, CHO, BLA complementation, fluorescence | Toll-like receptor 9 (Homo sapiens) + Myeloid differentiation primary response protein … | CCF4 FRET ratio | inhibition, % at 4.98 µM | hit rate 0.21% among 340,000;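 active means inhibition above the mean over all tested compounds plus 3 SD, cut at about 21% in these data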
NOD2 RIPK2 PPI: NOD2-RIPK2 binding disruptors in cells, primary screen, fluorescence, CHO cells, BLA complementation; Receptor-interacting serine/threonine-protein kinase 2 (Homo sapiens), O43353; CCF4 ratio; inhibition, % at 4.98 µM; hit rate 0.38% among 360,000; AID 624267, 2012; in the data active means inhibition above about 21%
MC4R barr ag: MC4R beta-arrestin agonists, retest, confirmation, cell-based, luminescence, U2OS; shares compounds with MC4R ag barr; U2OS MC4R beta-arrestin recruitment; scaled DMSO 0%, Melanotan II 100%; activation, % at 8.9 µM; hit rate 31% among 2,400; AID 602192, 2012;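 active means mean activation across replicates above the hit cutoff set in the earlier primary screen, cut at about 8% in these data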
MOR DOR agonist: agonists of MOR-DOR heterodimerization, counter-screen for MC4R biased agonist project, cell-based, luminescence | shares compounds with MC4R ag barr | U2OS PathHunter beta-arrestin, beta-gal luminescence; percent of deltorphin B response, DMSO zero | activation, % at 9.2 µM | hit rate 5.8% among 2,400 | AID 602194, 2012;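 active means mean activation across replicates exceeds the hit threshold derived in the earlier primary screen, cut at about 18% in these data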
Target sequence (P35372 whole entry, looked up): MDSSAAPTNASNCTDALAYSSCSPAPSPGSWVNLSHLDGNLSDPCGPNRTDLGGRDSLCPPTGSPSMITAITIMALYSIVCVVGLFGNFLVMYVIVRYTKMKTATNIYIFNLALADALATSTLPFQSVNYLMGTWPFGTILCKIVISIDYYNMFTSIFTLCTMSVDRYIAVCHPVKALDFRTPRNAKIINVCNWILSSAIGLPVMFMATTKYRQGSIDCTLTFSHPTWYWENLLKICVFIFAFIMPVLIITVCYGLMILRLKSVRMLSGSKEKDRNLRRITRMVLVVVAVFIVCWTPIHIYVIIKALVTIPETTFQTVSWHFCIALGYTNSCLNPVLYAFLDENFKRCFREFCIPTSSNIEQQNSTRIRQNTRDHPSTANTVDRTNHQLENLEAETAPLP
Target sequence (P41143 whole entry, looked up): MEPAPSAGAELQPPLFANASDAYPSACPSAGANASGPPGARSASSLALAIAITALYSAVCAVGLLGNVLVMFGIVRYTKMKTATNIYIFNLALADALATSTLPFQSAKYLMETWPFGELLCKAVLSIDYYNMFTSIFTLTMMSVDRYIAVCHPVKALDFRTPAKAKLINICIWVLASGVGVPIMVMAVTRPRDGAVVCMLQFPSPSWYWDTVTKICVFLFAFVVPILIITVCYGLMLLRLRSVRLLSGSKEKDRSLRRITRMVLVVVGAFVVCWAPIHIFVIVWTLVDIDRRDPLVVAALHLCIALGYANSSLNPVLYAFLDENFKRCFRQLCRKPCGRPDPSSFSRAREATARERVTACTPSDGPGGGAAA
Numbers stand for hits; 0 = inactive; - = not tested or not shown; ! = not confirmed by another sample. A selection: hits, their analogues and other compounds. The true share with any hit is near 1.8%.

SMILES	MC4R ag barr	MC4R antagonist	TLR4 MyD88 comp	TLR9-MyD88 inh	NOD2 RIPK2 PPI	MC4R barr ag	MOR DOR agonist
CCOc1cccc(C(=O)Nc2ccc(NC(=O)c3cc4ccccc4o3)c(OC)c2)c1	12	0	-	0	0	34	30
CCOC(=O)N(Cc1ccccc1)Cc1ccc(C(=O)N[C@@H](Cc2ccccc2)C(=O)O)cc1	0	0	-	0	0	-	-
Cc1ccc(C(C)C)c(OCC(=O)NNCC(=O)Nc2cccc(F)c2)c1	14	0	-	0	0	10	0
CC(=O)Nc1cc(-c2cccc(C(=O)NCCN(C)C)c2)cn2c(-c3ccc(F)c(Cl)c3)cnc12	0	0	-	-	0	-	-
Cc1ccc(S(=O)(=O)NC(=O)C2(C)CCN2C(=O)C2CCCCC2)cc1 (centres undefined)	0	0	-	-	0	-	-
O=C1Nc2ccccc2C1Cc1ccccc1 (centres undefined)	0	0	-	0	0	-	-
COc1cnn(C(C)(C)C)c(=O)c1Cl	0	0	0	0	0	-	-
Cc1ccc(S(=O)(=O)N(C)CC(=O)N(C)CCOc2ccccc2)cc1	0	0	-	0	0	-	-
Cc1ccc(C(=O)Nc2cccc(C(F)(F)F)c2)cc1NC(=O)c1nccnc1N	17	0	-	0	0	0	44!
Cc1c([N+](=O)[O-])cc(C(=O)Nc2ccc(NC(=O)c3ccco3)cc2)cc1[N+](=O)[O-]	10	0	-	0	0	0	0
CSc1ccc(CN2CCC(C)(Oc3cccc(F)c3)C2)cc1 (centres undefined)	0	0	-	-	0	-	-
O=C(COC(=O)c1cc([N+](=O)[O-])ccc1NCc1ccccc1Cl)NCC(F)(F)F	12.7	0	0	0	0	0	0
O=C(CCc1c[nH]c2ccccc12)NCC1COc2ccccc2O1 (centres undefined)	11	0	0	0	0	0	0
CN(C)c1ccccc1-c1cc(NC=O)c2ncc(-c3cccc(C(F)(F)F)c3)n2c1	27	0	-	-	0	27	0
Cc1nc(SCC(=O)c2cccs2)c2oc3ccccc3c2n1	0	0	0	0	0	-	-
COc1ccc(N2CCN(CCCNC(=O)C(=O)c3c(C)n(C)c4ccccc34)CC2)cc1	0	0	-	0	0	-	-
CCOC(=O)c1ccc(Nc2nc(C)nc3c2nnn3Cc2ccccc2)cc1	20	0	-	0	0	0	0
Cc1ccc(Cn2cccc2/C=N/NC(=S)Nc2ccc(C)cc2)cc1	21	0	0	0	0	8.8	0
O=C1NC[C@@H](CCCCN2C[C@H](Cc3ccc(O)cc3)N(CCC3CCCCC3)C(=O)C2=O)N(Cc2ccccc2)C1=O	-	-	-	-	0	-	-
Cn1nnnc1Sc1ncnc2scc(-c3cc4ccccc4o3)c12	0	0	-	0	0	-	-
Clc1ccc(/C=C\c2nccc3c2[nH]c2ccccc23)cc1	14	0	0	0	0	0	0
Cc1ccc(NC(=O)Cn2c(/C=C/c3ccccc3)nc3ccccc32)cc1C	17.0	0	0	0	0	0	-
CCNc1ccc(C(=O)OCC(=O)NCc2ccccc2Cl)cc1[N+](=O)[O-]	16.0	0	0	0	0	0	0
CCOc1cc(CNCCc2ccc(S(N)(=O)=O)cc2)ccc1OCc1ccc(Cl)cc1	12	0	0	0	0	71	58
CCOc1cccc(C2/C(=C(/O)c3ccc4c(c3)CC(C)O4)C(=O)C(=O)N2Cc2cccnc2)c1 (centres undefined)	0	0	-	0	0	-	-
SMILES	MC4R ag barr	MC4R antagonist	TLR4 MyD88 comp	TLR9-MyD88 inh	NOD2 RIPK2 PPI	MC4R barr ag	MOR DOR agonist
Brc1ccc(NCc2cccc3ccccc23)nc1	0	0	0	0	0	-	-
CCOC(=O)N1CCN(C(=O)c2ccccc2NC(=O)c2ccc(Br)cc2)CC1	0	0	0	0	0	-	-
NC(=O)COC(=O)CNC(=O)c1cc(Cl)cc([N+](=O)[O-])c1	0	0	0	0	0	-	-
Cc1ccccc1OCC(O)CNC1CCC(NCC(O)COc2ccccc2C)CC1 (centres undefined)	11.0	0	-	0	0	38.0	34.9
CC1(C)C[C@@H](O)CC2(C1)C[C@]1(C)CC(O)[C@H]2C(C)(C)C1 (some centres undefined)	0	0	-	-	0	-	-
CC1CCc2nc(NC(=O)CSc3nc4ccccc4o3)sc2C1 (centres undefined)	14	0	0	0	0	0	0
OC(CNCCc1ccc(C(F)(F)F)cc1)COc1cccc2ccccc12 (centres undefined)	14.7	0	0	0	0	20.4	0
CN(Cc1ccccc1)C(=S)NC(=O)c1ccc(-c2ccccc2)cc1	27.5	0	0	0	0	0	0
COC(=O)C1CCN(c2ccc(Cl)nn2)CC1	0	0	0	0	0	-	-
CCOc1ccc(CCNC(=O)COc2cccc(-n3cnnn3)c2)cc1OCC	0	0	-	0	0	-	-
O=C(Nc1cccc(Cl)c1)Nc1sccc1-c1nc2ccccc2s1	0	0	-	-	0	-	-
CCCOc1c(Br)cc(C(=O)OCC(=O)NC(=O)c2cccn2C)cc1OC	18	0	-	0	0	8.6	0
CCCn1c(-c2ccc[nH]c2=O)nc2cc(C)c(C)cc21	0	0	0	0	0	-	-
Nc1c(N=Nc2cccc(Cl)c2)c(=O)[nH]n1-c1ccccc1	13	0	0	0	0	0	0
COc1ccccc1-c1cc(NC=O)c2ncc(-c3cccc(C(F)(F)F)c3)n2c1	25	0	-	-	0	23	0
C=CC[C@@H](CC(=O)N(CCO)Cc1ccccc1)C(=O)NCCOC(=O)[C@H](CC=C)CC(=O)OC(C)(C)C	0	0	-	0	0	-	-
CC(C)(C)C1CCC(CN2C(Nc3ccccc3)=NC[C@@H]2Cc2ccccc2)CC1 (some centres undefined)	14	0	-	0	0	11	0
Cn1c(=O)c2cc(NC(=O)CCc3cccnc3)ccc2n1Cc1cccc(C(F)(F)F)c1	0	0	-	-	0	-	-
OC(CNC1CCCCCC1)COc1cccc2ccccc12 (centres undefined)	0	0	-	0	0	-	-
COc1ccc2[nH]c3c(C)c4ccncc4c(C)c3c2c1	14	0	-	0	0	28	0
CCN1C(Nc2ccccc2)=NC[C@@H]1Cc1ccccc1	0	0	-	0	0	-	-
CSc1nc(N)c(C(=O)NC2CCCCC2)s1	0	0	-	0	0	-	-
